Assay results: ChEMBL document CHEMBL2311332, “Epidithiodiketopiperazine as a pharmacophore for protein lysine methyltransferase G9a inhibitors: reducing cytotoxicity by structural simplification” (Bioorg Med Chem Lett, 2013)
pIC50: −log10 of the molar value. Calls of active or inactive are those of the source. The calls are words filed in the database; no cut-off is given here.

Legend:
[1] = molecular target: T1, Histone-lysine N-methyltransferase EHMT2 (Homo sapiens, UniProt Q96KQ7); assay: Inhibition of protein lysine methyltransferase G9a (unknown origin) by modified ELISA assay
T1 sequence (Q96KQ7 whole entry): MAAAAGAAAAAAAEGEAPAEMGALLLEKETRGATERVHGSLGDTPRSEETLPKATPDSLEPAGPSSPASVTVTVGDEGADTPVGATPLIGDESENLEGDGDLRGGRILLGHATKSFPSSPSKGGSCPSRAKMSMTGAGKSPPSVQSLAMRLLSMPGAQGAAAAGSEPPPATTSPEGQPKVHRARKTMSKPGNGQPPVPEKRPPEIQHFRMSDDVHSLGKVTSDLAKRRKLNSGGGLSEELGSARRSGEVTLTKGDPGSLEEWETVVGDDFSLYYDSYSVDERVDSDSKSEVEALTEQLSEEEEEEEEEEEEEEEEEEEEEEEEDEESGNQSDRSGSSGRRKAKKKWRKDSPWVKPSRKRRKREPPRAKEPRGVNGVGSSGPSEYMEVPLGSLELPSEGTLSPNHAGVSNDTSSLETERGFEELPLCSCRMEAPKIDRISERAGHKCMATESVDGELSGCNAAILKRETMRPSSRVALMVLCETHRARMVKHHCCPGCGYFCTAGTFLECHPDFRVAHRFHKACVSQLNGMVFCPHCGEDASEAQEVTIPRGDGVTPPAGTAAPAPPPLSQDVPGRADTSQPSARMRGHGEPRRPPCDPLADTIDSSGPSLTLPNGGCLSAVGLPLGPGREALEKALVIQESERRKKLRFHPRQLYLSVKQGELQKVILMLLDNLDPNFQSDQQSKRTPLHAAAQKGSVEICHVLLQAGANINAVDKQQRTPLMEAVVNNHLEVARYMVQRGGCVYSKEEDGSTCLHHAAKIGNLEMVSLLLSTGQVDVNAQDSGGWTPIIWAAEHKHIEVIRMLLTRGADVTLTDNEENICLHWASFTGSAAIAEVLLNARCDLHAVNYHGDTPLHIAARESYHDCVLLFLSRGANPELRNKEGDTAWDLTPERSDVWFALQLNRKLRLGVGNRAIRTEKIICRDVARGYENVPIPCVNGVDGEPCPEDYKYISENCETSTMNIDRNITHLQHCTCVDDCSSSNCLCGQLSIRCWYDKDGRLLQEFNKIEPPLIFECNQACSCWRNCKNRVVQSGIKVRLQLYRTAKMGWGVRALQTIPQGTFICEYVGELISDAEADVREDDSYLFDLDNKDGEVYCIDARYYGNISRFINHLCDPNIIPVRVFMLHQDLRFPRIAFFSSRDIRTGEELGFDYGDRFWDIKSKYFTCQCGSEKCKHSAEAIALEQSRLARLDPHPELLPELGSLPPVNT

[2] = molecular target: T1, Histone-lysine N-methyltransferase EHMT2; assay: Inhibition of protein lysine methyltransferase G9a (unknown origin) by ELISA assay
HL-60 = assay: Cytotoxicity against human HL60 cells at 3 to 30 uM after 4 hrs by Alamar Blue assay; assay type: cell-based; conditions: hl-60, 4 h
Summary of the method: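 HL-60 cells were exposed to the derivatives for 4 h. Cell viability was then read by alamarBlue.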

[3] = molecular target: Thioredoxin reductase (Homo sapiens) (UniProt Q16881+Q9NNW7+Q86VQ6); assay: Inhibition of thioredoxin reductase (unknown origin) assessed as reduction of DTNB at 10 uM; assay type: protein assay

| SMILES | pIC50 [1] | pIC50 [2] | Activity (HL-60) | inhibition [3] |
| --- | --- | --- | --- | --- |
| CN1C(=O)[C@H]2C[C@]3([C@]45C[C@@H]6C(=O)N(C)[C@H](CO)C(=O)N6[C@H]4Nc4ccccc45)c4ccccc4N[C@@H]3N2C(=O)[C@H]1CO | < 4.00 | < 4.30 |  |  |
| CN1C(=O)[C@@H]2C[C@@]3([C@@]45C[C@H]6C(=O)N(C)[C@@H](CO)C(=O)N6[C@@H]4Nc4ccccc45)c4ccccc4N[C@H]3N2C(=O)[C@@H]1CO | < 4.00 |  |  |  |
| CN1C(=O)[C@@]23C[C@@H]4c5ccccc5N[C@@H]4N2C(=O)[C@@]1(CO[Si](C)(C)C(C)(C)C)SS3 | 5.48 |  |  |  |
| CN1C(=O)C23CCCN2C(=O)C1(CO)SSS3 (racemic) | 5.28 |  | Non-toxic | inactive |
| CN1C(=O)[C@]23C[C@H]4c5ccccc5N[C@H]4N2C(=O)[C@]1(CO[Si](C)(C)C(C)(C)C)SS3 | 4.63 |  |  |  |
| CN1C(=O)C2(S)CCCN2C(=O)C1(S)CO (racemic) | 4.88 |  | Non-toxic |  |
| CN1C(=O)[C@]23C[C@@]4([C@@]56C[C@]78SS[C@](CO)(C(=O)N7[C@@H]5Nc5ccccc56)N(C)C8=O)c5ccccc5N[C@H]4N2C(=O)[C@@]1(CO)SS3 | 5.19 |  |  |  |
| CN1C(=O)[C@@]23C[C@]4([C@]56C[C@@]78S[C@](CO)(C(=O)N7[C@H]5Nc5ccccc56)N(C)C8=O)c5ccccc5N[C@@H]4N2C(=O)[C@@]1(CO)S3 | < 4.00 |  |  |  |
| CN1C(=O)[C@@]2(S)C[C@]3([C@]45C[C@]6(S)C(=O)N(C)[C@](S)(CO)C(=O)N6[C@H]4Nc4ccccc45)c4ccccc4N[C@@H]3N2C(=O)[C@@]1(S)CO | 4.57 |  |  |  |
| CN1C(=O)C23CCCN2C(=O)C1(CO)SS3 (racemic) | 5.28 |  | Non-toxic | inactive |
| CN1C(=O)[C@@]23C[C@]4([C@]56C[C@@]78SS[C@@](CO)(C(=O)N7[C@H]5Nc5ccccc56)N(C)C8=O)c5ccccc5N[C@@H]4N2C(=O)[C@]1(CO)SS3 [CHAETOCIN] | 5.14 |  |  |  |
| CN1C(=O)[C@@]23C[C@]4([C@]56C[C@@]78SS[C@](CO[Si](C)(C)C(C)(C)C)(C(=O)N7[C@H]5Nc5ccccc56)N(C)C8=O)c5ccccc5N[C@@H]4N2C(=O)[C@@]1(CO[Si](C)(C)C(C)(C)C)SS3 | 5.14 |  |  |  |
